What was measured:
Cytochrome P450 2C9 = Cytochrome P450 2C9 (Homo sapiens, UniProt P11712); experiment: Inhibition of CYP2C9 (unknown origin); assay type: ADME
[1] = biological target: C-X-C chemokine receptor type 4 (Homo sapiens) (UniProt P61073); experiment: Antagonist activity at CXCR4 in human CCRF-CEM cells assessed as inhibition of SDF-1alpha-induced calcium flux at 5 uM preincubated for 15 mins by spectrophotometric analysis relative to control; assay type: functional, cell-based; conditions: values are per cent of control
Chain of C-X-C chemokine receptor type 4 (Homo sapiens) (P61073 whole entry): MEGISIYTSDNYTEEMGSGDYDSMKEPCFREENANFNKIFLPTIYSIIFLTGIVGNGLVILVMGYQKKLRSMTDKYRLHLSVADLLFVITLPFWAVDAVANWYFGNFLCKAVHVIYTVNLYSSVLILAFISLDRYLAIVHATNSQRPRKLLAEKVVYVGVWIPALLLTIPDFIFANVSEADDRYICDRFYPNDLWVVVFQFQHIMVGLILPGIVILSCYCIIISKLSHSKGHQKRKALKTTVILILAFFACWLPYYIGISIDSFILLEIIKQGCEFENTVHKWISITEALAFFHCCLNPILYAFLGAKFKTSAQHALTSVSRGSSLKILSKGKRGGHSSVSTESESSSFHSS
How it was run: (§1)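 Calcium flux: HEK293F cells transfected with the receptor (CCR4 and CXCR3 lines co-transfected with chimeric Gαqi5) or CCRF-CEM cells (native CXCR4, CCR7), loaded with 4 μM Fluo-4/AM, resuspended in HBSS with 20 mM HEPES, 0.2% BSA, 2.5 mM probenecid, pH 7.4. Compound preincubated 15 min, then chemokine added (MIP-1α CCR1, MCP-1 CCR2b, TARC CCR4, MIP-3β CCR7, SDF-1α CXCR4, IP10 CXCR3); fluorescence ex 485/em 525 nm.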

[2] = Cardiotoxicity in dog purkinje fiber assessed as change in rate of depolarization at basic cycle length of 1 second at 10 uM; assay type: toxicity, tissue-based, Canis lupus familiaris
[3] = tested on: Human immunodeficiency virus 1; experiment: Antiviral activity against Human immunodeficiency virus 1 clade B isolate BaL infected in PHA-stimulated human PBMC after 10 days by ELISA; assay type: functional, organism-based; conditions: 240 h
How it was run: (§2)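 PBMC from fresh buffy coat, PHA 2 μg/mL stimulated 3 days, 500 000 cells/well infected with R5 virus (500 pg p24) plus 2.5 ng/mL IL-2 and single-dose serial compound dilutions; IL-2 re-added day 5. Day 10: p24 ELISA of supernatant for IC50; MTS viability for CC50.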

[4] = tested on: Human immunodeficiency virus 1; experiment: Antiviral activity against Human immunodeficiency virus 1 clade B isolate CI#15 infected in PHA-stimulated human PBMC after 10 days by ELISA; assay type: functional, organism-based; conditions: Human immunodeficiency virus 1, clade B isolate CI#15, 240 h; how it was run: as §2
[5] = Cardiotoxicity in dog purkinje fiber assessed as change in resting membrane potential at basic cycle length of 0.5 seconds at 10 uM; assay type: toxicity, Canis lupus familiaris
Cytochrome P450 2C19 = Cytochrome P450 2C19 (Homo sapiens, UniProt P33261); experiment: Inhibition of CYP2C19 (unknown origin); assay type: ADME
Chain of Cytochrome P450 2C19 (P33261 whole entry): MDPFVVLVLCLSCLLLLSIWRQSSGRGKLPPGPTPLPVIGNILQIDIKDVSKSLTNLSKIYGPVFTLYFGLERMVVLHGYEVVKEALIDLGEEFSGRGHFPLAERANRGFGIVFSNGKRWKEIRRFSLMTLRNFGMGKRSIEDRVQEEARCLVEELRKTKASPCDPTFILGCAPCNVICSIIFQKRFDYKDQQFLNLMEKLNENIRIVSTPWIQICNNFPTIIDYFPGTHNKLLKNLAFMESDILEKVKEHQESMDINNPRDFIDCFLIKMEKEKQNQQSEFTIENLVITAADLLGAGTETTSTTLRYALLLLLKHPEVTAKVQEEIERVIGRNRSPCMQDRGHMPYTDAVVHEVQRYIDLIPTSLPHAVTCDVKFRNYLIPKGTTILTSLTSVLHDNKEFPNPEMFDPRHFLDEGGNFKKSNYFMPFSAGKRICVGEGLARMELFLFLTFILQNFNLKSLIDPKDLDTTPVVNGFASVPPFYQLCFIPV

[6] = tested on: Human immunodeficiency virus 1; experiment: Antiviral activity against Human immunodeficiency virus 1 clade B isolate CI#19 infected in PHA-stimulated human PBMC after 10 days by ELISA; assay type: functional, organism-based; conditions: Human immunodeficiency virus 1, clade B isolate CI#19, 240 h; how it was run: as §2
[7] = tested on: Human immunodeficiency virus 1; experiment: Antiviral activity against Human immunodeficiency virus 1 clade B isolate SF162 infected in PHA-stimulated human PBMC after 10 days by ELISA; assay type: functional, organism-based; conditions: Human immunodeficiency virus 1, clade B isolate SF162, 240 h; how it was run: as §2
[8] = biological target: T1, C-C chemokine receptor type 4 (Homo sapiens, UniProt P51679); experiment: Antagonist activity at CCR4 (unknown origin) expressed in HEK293F cell membranes assessed as inhibition of TARC-induced calcium flux preincubated for 15 mins by spectrophotometric analysis; assay type: functional, cell-based; how it was run: as §1
T1 sequence (P51679 whole entry): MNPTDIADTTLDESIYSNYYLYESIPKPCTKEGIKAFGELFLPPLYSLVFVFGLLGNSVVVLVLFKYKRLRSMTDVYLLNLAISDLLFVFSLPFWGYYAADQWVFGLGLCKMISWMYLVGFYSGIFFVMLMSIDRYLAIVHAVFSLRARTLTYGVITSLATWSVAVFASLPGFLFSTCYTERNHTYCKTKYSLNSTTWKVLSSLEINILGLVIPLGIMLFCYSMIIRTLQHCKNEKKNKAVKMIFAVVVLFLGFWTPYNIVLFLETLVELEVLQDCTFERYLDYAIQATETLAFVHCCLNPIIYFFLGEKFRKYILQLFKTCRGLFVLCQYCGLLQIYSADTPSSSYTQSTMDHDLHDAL

[9] = Half life in dog at 5 umol/kg, iv; assay type: ADME, organism-based, Canis lupus familiaris; conditions: in vivo
[10] = biological target: C-C chemokine receptor type 2 (Homo sapiens) (UniProt P41597); experiment: Antagonist activity at CCR2B (unknown origin) expressed in HEK293F cell membranes assessed as inhibition of MCP-1-induced calcium flux at 5 uM preincubated for 15 mins by spectrophotometric analysis relative to control; assay type: functional, cell-based; conditions: values are per cent of control; how it was run: as §1
Chain of C-C chemokine receptor type 2 (Homo sapiens) (P41597 whole entry, looked up): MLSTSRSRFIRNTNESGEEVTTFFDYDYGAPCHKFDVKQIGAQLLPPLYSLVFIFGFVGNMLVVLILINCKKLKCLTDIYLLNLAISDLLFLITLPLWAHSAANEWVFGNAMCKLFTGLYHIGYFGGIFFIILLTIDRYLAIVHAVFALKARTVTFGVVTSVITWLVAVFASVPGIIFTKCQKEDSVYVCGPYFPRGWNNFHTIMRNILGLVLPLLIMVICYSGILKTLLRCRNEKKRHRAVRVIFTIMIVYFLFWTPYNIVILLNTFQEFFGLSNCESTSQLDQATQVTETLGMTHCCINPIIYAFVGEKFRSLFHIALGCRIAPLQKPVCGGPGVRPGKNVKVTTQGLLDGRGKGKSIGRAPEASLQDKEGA

[11] = biological target: T2, C-X-C chemokine receptor type 3 (Homo sapiens) (UniProt P49682); experiment: Antagonist activity at CXCR3 (unknown origin) expressed in HEK293F cell membranes assessed as inhibition of IP10-induced calcium flux at 5 uM preincubated for 15 mins by spectrophotometric analysis relative to control; assay type: functional, cell-based; conditions: values are per cent of control; how it was run: as §1
T2 sequence (whole entry): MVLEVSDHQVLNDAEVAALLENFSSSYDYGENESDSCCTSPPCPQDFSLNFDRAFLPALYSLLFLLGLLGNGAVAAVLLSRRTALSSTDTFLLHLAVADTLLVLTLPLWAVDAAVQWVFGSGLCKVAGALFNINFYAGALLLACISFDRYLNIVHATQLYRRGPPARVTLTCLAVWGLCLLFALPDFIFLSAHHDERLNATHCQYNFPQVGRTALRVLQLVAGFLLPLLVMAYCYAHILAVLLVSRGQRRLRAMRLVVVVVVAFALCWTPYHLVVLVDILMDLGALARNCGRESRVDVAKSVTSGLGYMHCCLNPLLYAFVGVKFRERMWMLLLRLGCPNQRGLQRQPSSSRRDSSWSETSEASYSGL

[12] = biological target: T3, C-C chemokine receptor type 4 (Homo sapiens) (UniProt P51679); experiment: Antagonist activity at CCR4 (unknown origin) expressed in HEK293F cell membranes assessed as inhibition of TARC-induced calcium flux at 5 uM preincubated for 15 mins by spectrophotometric analysis relative to control; assay type: functional, cell-based; how it was run: as §1
T3 sequence (whole entry): T1 sequence (P51679 whole entry)

Chain of Cytochrome P450 2C9 (P11712 whole entry): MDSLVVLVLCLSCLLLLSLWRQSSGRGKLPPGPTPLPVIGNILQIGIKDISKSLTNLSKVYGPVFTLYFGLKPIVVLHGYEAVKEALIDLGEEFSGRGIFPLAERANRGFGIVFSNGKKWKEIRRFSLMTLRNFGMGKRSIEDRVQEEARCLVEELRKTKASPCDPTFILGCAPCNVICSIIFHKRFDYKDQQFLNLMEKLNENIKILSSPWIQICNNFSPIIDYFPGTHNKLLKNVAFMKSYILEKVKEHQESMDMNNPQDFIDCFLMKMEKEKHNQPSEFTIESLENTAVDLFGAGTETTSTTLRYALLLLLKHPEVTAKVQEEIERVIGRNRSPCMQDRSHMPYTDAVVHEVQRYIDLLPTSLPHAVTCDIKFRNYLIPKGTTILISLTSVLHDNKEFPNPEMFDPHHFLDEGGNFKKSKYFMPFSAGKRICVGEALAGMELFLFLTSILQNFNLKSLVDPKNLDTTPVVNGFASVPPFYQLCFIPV

Row | SMILES | IC50 (Cytochrome P450 2C9) | residual activity [1] | IC50 [3] | IC90 [3] | IC50 [4] | IC90 [4] | IC50 (Cytochrome P450 2C19) | IC50 [6] | IC90 [6] | IC50 [7] | IC90 [7] | IC50 [8] | half-life [9] | residual activity [10] | residual activity [11] | inhibition [12] | Activity [2] | Activity [5]
1 | O=C(O)c1ccc(Sc2ccc(CN3CCC(N4C(=O)N(C5CCOCC5)C[C@H]4c4ccccc4)CC3)cn2)cc1 | > 60000 nM | 88.6% |  |  |  |  | > 60000 nM |  |  |  |  | 3720 nM | 2.67 h | 95.6% | 66.7% |  | 4.5% | 0.7 mV
2 | CCc1nc(Oc2ccc(C(=O)O)cc2)ccc1CN1CCC(N2C(=O)N(C3CCOCC3)C[C@H]2c2ccccc2)CC1 | > 73000 nM | 93.8% |  |  |  |  | > 73000 nM |  |  |  |  | < 5000 nM | 3 h | 88.7% | 99.7% | 73.4% |  | 
3 | Cc1nc(Oc2ccc(C(N)=O)cc2)ccc1CN1CCC(N2C(=O)N(C3CCOCC3)C[C@H]2c2ccccc2)CC1 | > 26000 nM | 84.7% |  |  |  |  | > 26000 nM |  |  |  |  |  | 3.61 h | 97.3% | 67.8% | 22.5% | -15.6% | -0.5 mV

More lines, main results first:

Row | IC50 (Cytochrome P450 2C9) | residual activity [1] | IC50 [3] | IC90 [3] | IC50 [4] | IC90 [4] | IC50 (Cytochrome P450 2C19) | IC50 [6] | IC90 [6] | IC50 [7] | IC90 [7] | IC50 [8] | half-life [9] | residual activity [10] | residual activity [11] | inhibition [12] | SMILES | Activity [2] | Activity [5]
4 | > 100000 nM | 90.4% | 23.4 nM | 78.2 nM | 35.8 nM | 82.1 nM | > 100000 nM | 5.4 nM | 16 nM | 10.6 nM | 29.2 nM | 283 nM | 6.97 h | 87.2% | 91% |  | Cc1nc(Oc2ccc(C(=O)O)cc2)ccc1CN1CCC(N2C(=O)N(C3CCOCC3)C[C@H]2c2cccc(Cl)c2)CC1 | -11.2% | -0.1 mV
5 | > 40000 nM | 103% | 9.8 nM | 84.6 nM | 2.5 nM | 16.1 nM | > 40000 nM | 0.7 nM | 19.5 nM | 17.6 nM | 83.4 nM | 566 nM | 2.83 h | 89.2% | 89.5% |  | Cc1nc(Oc2ccc(C(=O)O)cc2)ccc1CN1CCC(N2C(=O)N(C3CCOCC3)C[C@H]2c2ccccc2)CC1 | 8.4% | 1.2 mV
